# Screening results: PubChem BioAssay, several laboratories
# Hits are enriched below; roughly 5.3% of the tested compounds scored in any of these assays.
# Calb FLC = C. albicans growth modulation with fluconazole | actives 0.57% (n = 300,000) | C. albicans CaCi-2 (fluconazole-resistant clinical isolate) + fluconazole, Alamar Blue growth, 48 h | growth inhibition, % (no concentration beside the values);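 active = growth inhibition above about 58% in most replicates, limit read from the data, passing the limit was not always enough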;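 note: all wells also contain fluconazole at 8 µg/ml as a sub-toxic cotreatment; 0% = median of DMSO wells and 100% = median of geldanamycin control wells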
# CSC inhib = cancer stem cell inhibition | cancer stem cell-like cells viability, luminescence | inhibition, % at 7.5 µM | actives 1.1% (n = 300,000); in the data active = inhibition above about 75%; tested in HMLE shEcad cells
# Beta apoptosis = beta cell apoptosis inhibition | INS-1E cytokine-induced death, ATP luminescence, 48 h; percent of positive-control rescue, neutral wells zero | protection from apoptosis, % (test concentration not listed) | actives 0.8% (n = 300,000) | AID 435005;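 active = Every replicate reaches about 75%, or at least half do and their mean reaches it too, limit read from the data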;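 note: 0% = cytokine-treated negative control wells and 100% = positive control rescue; higher means more ATP so stronger rescue from cytokine killing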
# NLRP3 yeast inh = NALP3 inhibition in yeast. Yeast reconstituted NLRP3/ASC/caspase-1, beta-gal luminescence, 24 h. inhibition, % at 10 µM. actives 0.39% (n = 330,000). AID 2825;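 active = inhibition of 50% or more; inactive = inhibition below 50%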;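 note: plate controls were induced DMSO wells for no effect and uninduced yeast grown without galactose for full effect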
# T cruzi repl = T. cruzi replication inhibition; T. cruzi beta-gal in NIH3T3, luminescence, 90 h; inhibition, % (test concentration not listed); actives 1.4% (n = 300,000);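 active = mean inhibition across valid replicates above about 55%, limit read from the data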;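 note: signal also drops with host cell toxicity which is not excluded here; 0% = plate median of DMSO wells and 100% = zero luminescence signal; higher percent means less beta-gal luminescence so fewer parasites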
#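 Assay system: NIH/3T3 host cells with β-galactosidase reporter T. cruzi; input: 5,000 host fibroblasts per well; compound: single 50 nL compound addition per well in DMSO; timing: ≥90 h infection period, 3 h prior cell attachment; measured by: GalScreen β-gal luminescence, detergent lysis, 60 min; evaluation: percent inhibition of parasite-derived β-gal signal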
# Mdm2-MdmX inh = disrupts the human Mdm2-MdmX interaction; O15151+Q00987; SaOS-2 split-luciferase Mdm2/MdmX complementation, luminescence; inhibition, % at 8 µM; actives 3% (n = 330,000); AID 485346;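 active = inhibition of at least 50% at 8 µM in the primary screen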
# Target sequence (O15151 whole entry, looked up): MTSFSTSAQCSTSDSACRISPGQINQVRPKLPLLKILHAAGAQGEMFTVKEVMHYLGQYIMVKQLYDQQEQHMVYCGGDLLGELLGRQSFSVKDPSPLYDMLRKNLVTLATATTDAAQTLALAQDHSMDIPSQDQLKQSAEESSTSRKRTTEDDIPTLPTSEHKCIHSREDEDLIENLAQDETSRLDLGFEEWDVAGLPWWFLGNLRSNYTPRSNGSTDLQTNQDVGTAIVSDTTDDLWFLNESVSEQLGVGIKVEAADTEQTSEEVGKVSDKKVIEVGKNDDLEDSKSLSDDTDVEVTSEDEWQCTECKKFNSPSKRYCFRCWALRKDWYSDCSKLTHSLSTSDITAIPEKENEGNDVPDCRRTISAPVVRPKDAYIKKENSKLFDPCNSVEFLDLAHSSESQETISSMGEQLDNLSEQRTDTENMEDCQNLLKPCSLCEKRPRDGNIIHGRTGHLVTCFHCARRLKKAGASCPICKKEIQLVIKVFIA
# Target sequence (Q00987 whole entry, looked up): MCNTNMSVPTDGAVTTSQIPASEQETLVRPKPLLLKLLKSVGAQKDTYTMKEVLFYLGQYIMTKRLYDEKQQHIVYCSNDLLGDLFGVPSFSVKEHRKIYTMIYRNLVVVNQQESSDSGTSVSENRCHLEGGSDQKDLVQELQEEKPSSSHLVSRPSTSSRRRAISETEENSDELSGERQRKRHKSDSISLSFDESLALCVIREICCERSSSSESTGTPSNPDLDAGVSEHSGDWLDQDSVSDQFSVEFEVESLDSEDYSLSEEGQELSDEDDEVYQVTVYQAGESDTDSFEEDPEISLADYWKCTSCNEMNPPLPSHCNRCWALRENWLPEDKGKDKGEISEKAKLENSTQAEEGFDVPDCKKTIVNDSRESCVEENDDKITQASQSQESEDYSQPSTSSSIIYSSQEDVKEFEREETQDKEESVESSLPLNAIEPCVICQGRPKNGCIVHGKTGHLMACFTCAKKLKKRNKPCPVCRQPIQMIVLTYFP
# Mdm2 MdmX conf = confirmation of human Mdm2/MdmX interaction inhibitors; shares compounds with Mdm2-MdmX inh; Mdm2-MdmX binding, luminescent assay; inhibition, % at 8 µM; actives 55% (n = 10,000); AID 489028; in the data active = inhibition above about 40%
# FLuc counter = inhibits full-length luciferase, flagging false Mdm2/MdmX hits; shares compounds with Mdm2-MdmX inh; SaOS-2 full-length luciferase counterscreen, luminescence; inhibition, % at 8 µM; actives 77% (n = 6,200);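 active = mean inhibition at 8 µM reaching about 37%, which flags the compound as non-specific, limit read from the data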;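 note: p53-null SaOS-2 cells with luciferase driven by a doxycycline-inducible promoter; compound on cells about two nights before reading with doxycycline added after day one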
# The depositor's hits bear a star; ? = inconclusive; . = not tested or not shown.
SMILES,Calb FLC,CSC inhib,Beta apoptosis,NLRP3 yeast inh,T cruzi repl,Mdm2-MdmX inh,Mdm2 MdmX conf,FLuc counter
CCOc1c(Br)cc(CNc2ccc3c(c2)OCCO3)cc1OC,-3,0,17,17,-8,71*,58*,57*
COc1ccc(-n2c(SCC(=O)Nc3cc(C)on3)nc3ccc(O)cc3c2=O)cc1OC,5,-5,-3,15,-6,-1,.,.
Cc1nc2sc3c(NCc4ccco4)ncnc3c2c2c1COC(C)(C)C2,-6,85*,0,-69,17,63*,46*,37*
Cc1ccc(N(C)S(=O)(=O)c2c(C)noc2/C=C/N(C)C)cc1,-7,17,-8,18,0,13,.,.
CC1(C)OC(=O)C=C[C@]2(C)[C@H]3CC[C@@]4(C)[C@H](c5ccoc5)OC(=O)[C@H]5O[C@]54[C@]3(C)C(=O)C[C@@H]12,.,-2,-1,1,.,9,.,.
Cc1ccc(C)c(-c2cc(C(=O)Nc3sc(C)c(C)c3C(N)=O)c3ccccc3n2)c1,-3,54,-5,6,29,51*,18,.
Cc1cc2oc(=O)c(CC(=O)NCCCN(C)C)c(C)c2c2occ(C(C)(C)C)c12,8,91*,8,19,59*,94*,76*,41*
COc1cc(C(=O)O/N=C2\C=CC(=O)C=C2C)cc(OC)c1OC,.,3,-23,4,-18,29,.,.
COc1ccc(-c2sc3cc(OC)c(OC)cc3c2-c2ccc(O)cc2)cc1,.,137*,8,3,.,53*,32,.
Cc1cccc(CN2CCC(Oc3ccc(C(=O)N4CCCC4)cc3)CC2)n1,0,2,3,4,-10,4,.,.
O=C(Nc1cccc(F)c1)C1CCN(C(=O)c2ccc(Cl)cc2)CC1,22,-3,-7,0,-4,-6,.,.
Cc1cnc(NC(=O)c2ccc3c(c2)OCCO3)s1,.,.,.,18,.,74*,80*,29
CCOc1cc(NC(=O)c2ccccn2)c(OCC)cc1NC(=O)c1ccc(Cl)cc1,2,-5,21,19,-7,56*,18,.
C=CCn1c(O)c(C2=c3ccccc3=NC2=O)sc1=Nc1ccc(O)cc1,16,95*,0,10,48,78*,1,.
CC(=O)Nc1ccc(Cc2ccc3[nH]c(=O)cc(C)c3c2)cc1,.,2,3,6,-2,68*,41*,69*
OC(CN1CCN(c2cccc(C(F)(F)F)c2)CC1)c1c[nH]c2ccccc12 (centres undefined),-14,.,-5,28,19,50,46*,64*
O=C(Nc1nc(-c2ccccn2)cs1)c1ccc(Cl)s1,-3,80*,92*,-1,58*,70*,80*,24
CCOC(=O)c1sc(NC(=O)CN(CC(C)C)CC(C)C)c(C(=O)OCC)c1C,15,32,3,7,2,61*,0,.
Cc1cccc2cc(CN(Cc3cccnc3)C(=O)c3ccncc3)c(=O)[nH]c12,-1,0,-9,6,-11,1,.,.
Clc1ccc(-c2cccs2)nn1,8,.,-6,10,-4,-15,.,.
COC(=O)c1c(-c2ccc(OC)cc2)sc2ccc(-c3ccc4c(c3)OCO4)cc12,.,40,1,29,.,10,.,.
O=C(CCl)N1CCN2C(=O)c3ccccc3C12c1ccc(Cl)cc1 (centres undefined),-14,59,13,29,19,100*,48*,28
NC(=O)c1sc2nc3c(c(-c4ccc(Cl)cc4)c2c1N)CCCC3,?,-9,-3,2,?,36,.,.
C/C=C1\COC(C(=O)NCCN2CCCC2)(C(F)(F)F)C=C1C=C1CCCCC1 (centres undefined),-20,34,9,8,42,53*,20,.
CC(=O)Nc1ccc(S[C@@H](CCN2CC[C@H](C(C)(C)C)CCC2=O)c2ccccc2)cc1,.,-2,-7,16,.,12,.,.
SMILES,Calb FLC,CSC inhib,Beta apoptosis,NLRP3 yeast inh,T cruzi repl,Mdm2-MdmX inh,Mdm2 MdmX conf,FLuc counter
O=C(CC(=O)N/N=C/c1ccc(Cl)cc1Cl)NCc1ccccc1,3,-6,3,-12,4,20,.,.
Cc1cccc(C)c1NS(=O)(=O)c1ccc(-c2cnc(C3CC3)o2)cc1,0,.,.,14,35,82*,53*,93*
C[C@H]1CN([C@@H](C)CO)C(=O)Cc2cc(NC(=O)CCC(F)(F)F)ccc2O[C@H]1CN(C)Cc1ccc(-c2ccccc2)cc1,.,123*,14,15,.,55*,24,.
CCN(CC)CCCNc1oc(-c2ccccc2[N+](=O)[O-])nc1C#N,-3,-3,-5,14,-5,3,.,.
O=C(NC1CCCC1)c1cc(-c2ccccc2O)on1,-1,1,1,26,-10,-114,.,.
Cc1ccc(C(=O)CCCn2nnc(-c3cccnc3)n2)cc1C,-3,3,.,19,-4,4,.,.
CCC(C)NS(=O)(=O)c1ccc(NC(=O)C(Sc2ccccc2)c2ccccc2)cc1 (centres undefined),3,3,19,1,58*,56*,44*,70*
CCn1c(=O)c(CCC(=O)N2CCOCC2)c(C)c2c(C)nn(-c3ccccc3)c21,12,-1,7,10,15,62*,33,.
CCN(CC)S(=O)(=O)c1ccc(C(=O)Nc2nnc(-c3ccco3)o2)cc1,30,2,6,12,-17,34,.,.
N#Cc1c(N2CCCCC2)nc(N2CCCCC2)c2c1CCN(Cc1ccccc1)C2,38,-1,?,18,56*,53*,24,.
CC1=C(/C=C/C(C)=C/C=C/C(C)=C\C(=O)O)C(C)(C)CCC1,.,9,-17,21,5,60*,49*,45*
COC(=O)c1scc(C)c1S(=O)(=O)Nc1ccc(C)cc1,-4,13,-2,24,-3,14,.,.
O=c1c2ccccc2nc(-c2cccc(Cl)c2)n1O,?,12,5,40,-21,30,.,.
COc1cc(OC)c2c(-c3ccccc3)cc(=O)oc2c1C(CCN1CCCC(C)C1)c1ccc2c(c1)OCO2 (centres undefined),-9,6,67,32,21,74*,37,77*
COc1ccc(NC(=S)N2CCN(C(c3ccccc3)c3ccccc3)CC2)c(OC)c1,-2,-7,-7,10,5,4,.,.
O=C(O)C1C2C=CC(C2)C1C(=O)Nc1ccc2c(c1)OCCO2 (centres undefined),-7,.,1,10,-11,6,.,.
Oc1c(Cl)cc(Cl)cc1/C=C/c1ccc2cccc(O)c2n1,0,15,17,-18,-41,48,.,.
